Source: PubChem BioAssay
Results filed as inconclusive are left out.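 How the source made its calls, unless noted: active means growth inhibition above 25% in both replicates, a cutoff set 3 SD above the mean; inconclusive means above 25% in only one replicate; inactive means the rest.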

Assays:
[1] = S. cerevisiae growth inhibition in permissive medium (OD615), pilot counter-assay for S. cerevisiae lifespan shortening project, permissive growth control (AID 705); details: OD615, 24 h, at 10 µM, active compounds read high
How it was run: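 System: engineered DeaD yeast; Medium: permissive raffinose/galactose medium; Compound dosing: 10 µM single dose, 0.25% DMSO; Incubation: 4 h cell pre-growth, 24 h exposure at 30 °C; Technique: OD at 615 nm; Evaluation: growth inhibition from lowered OD615 after 24 h.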

[2] = S. cerevisiae growth inhibition in restrictive medium, OD615, pilot screen, restrictive growth control, yeast lifespan reduction project (AID 706;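 active means growth inhibition above a set limit, 3 SD over mean compound inhibition, in both replicates, cut at about 43% in these data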;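 further: modified DeaD lifespan yeast strain shifted to restrictive glucose medium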); details: OD615, 48 h, at 10 µM, active compounds read high
How it was run: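 Material: modified S. cerevisiae; buffer or medium: CSMM-D glucose medium; doses: one concentration, 10 µM final, 0.25% DMSO; incubation: 48 h compound exposure at 30 °C; detection: optical density at 615 nm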

[3] = doxorubicin toxicity protection in MRP-1 cells – H69AR cells, CellTiter-Glo, duplicate, MRP-1 activator project, pilot screen (AID 807;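 active means viability increase at or above a cutoff of the median across tested compounds plus 3 SD, cut at about 8.5% in these data, passing the limit was not always enough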;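 further: compound pretreatment 18-22 h then 72 h combined with doxorubicin; 0% = doxorubicin alone and 100% = vehicle without doxorubicin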); details: H69AR viability with doxorubicin, CellTiter-Glo luminescence; at 10 µM; active compounds read high
[4] = viability of HCT116 without oncogenic beta-catenin – human colon tumor cells, pilot screen (AID 823;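 active means cell viability at or below a set limit in both duplicate runs, the limit being the all-compound median minus 4 SD, cut at about 23% in these data, passing the limit was not always enough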;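 further: 0% = wells killed by 20 µM Hyamine and 100% = untreated DMSO cell wells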); details: HCT116 beta-catenin knockout viability, CellTiter-Glo, 60 h; at 10 µM; active compounds read low
[5] = viability of PTEN-null HCT116 cells – cell-based, HCT116 clonal line, CellTiter-Glo, pilot screen (AID 824;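 active means viability at or below 27.92% in each of two runs, the all-compound median minus 4 SD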;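 further: 0% = 20 µM Hyamine control and 100% = vehicle cell control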); details: HCT116 PTEN-deleted viability, 60 h, at 10 µM, active compounds read low
[6] = RAM pathway blockade in budding yeast – dse1pr::URA3 reporter, 5-FOA selection, pilot screen (AID 869;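 active means inhibition over a set limit, the all-compound mean plus 3 SD, in both replicate runs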;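 further: 0% = DMSO wells with no growth and 100% = 10 µM 1-NA-PP1 with full growth; RAM network block rescues cells from 5-FOA so hits raise OD615 growth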); details: S. cerevisiae dse1pr::URA3 5-FOA growth, OD615, 2 d; at 10 µM; active compounds read high; strain carries analog-sensitive mutant Cbk1 kinase
[7] = RAM signaling pathway blockade in yeast – S. cerevisiae, Pdr1DBD-CYC8 efflux-inhibited sensitized strain, primary screen (AID 1298;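 active means RAM network inhibition above 8.4% in each of two replicates, 3 SD over the compound average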;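 further: 0% = DMSO untreated cells without growth and 100% = 10 µM 1-NA-PP1 full growth; higher means more yeast growth rescued from 5-FOA killing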); details: S. cerevisiae cbk1-as DSE1-URA3 strain, 5-FOA growth OD615, 2 d; at 50 µM; active compounds read high

COc1cccc(NC(=O)c2nnn(CCc3ccccc3)c2N)c1
inactive: growth inhibition [1] -1.48% | growth inhibition [2] 0.3% | viability increase [3] -6.11% | viability [4] 65.9% | viability [5] 50.7% | inhibition [6] 2.52% | RAM network inhibition [7] 0.72%

Cc1ccc(CCN2CC(C(=O)NCc3cccnc3)CC2=O)cc1 (configuration not stated)
inactive: growth inhibition [1] 6% | growth inhibition [2] 5.13% | viability increase [3] -0.64% | viability [4] 104% | viability [5] 94.5% | inhibition [6] 2.59% | RAM network inhibition [7] -0.99%

Cc1cc(C(=O)N2CCN(S(C)(=O)=O)CC2)cs1
inactive: growth inhibition [1] -7.07% | growth inhibition [2] -12.8% | viability increase [3] -1.25% | viability [4] 94.5% | viability [5] 88.9% | inhibition [6] 1.6% | RAM network inhibition [7] -0.04%

CCCCCn1c(SCc2cccc(C)c2)nc2c1c(=O)[nH]c(=O)n2C
inactive: growth inhibition [1] -12.8% | growth inhibition [2] -18.8% | viability increase [3] -7.54% | viability [4] 70.1% | viability [5] 66.4% | inhibition [6] 1.67% | RAM network inhibition [7] 5.94%

COc1ccc(S(=O)(=O)N2CCN(c3c(C)cccc3C)CC2)cc1OC
inactive: growth inhibition [1] -1.27% | growth inhibition [2] -7.95% | viability increase [3] -1% | viability [4] 78.2% | viability [5] 74.4% | inhibition [6] 0.435% | RAM network inhibition [7] 10.8%

Cn1c(Cn2c(=O)sc3ccccc32)nnc1SCC(=O)N1CCN(c2ccccc2)CC1
inactive: growth inhibition [1] 0.845% | growth inhibition [2] 24.3% | viability increase [3] -0.95% | viability [4] 100% | viability [5] 96.6% | inhibition [6] 0.04% | RAM network inhibition [7] 3.66%

COc1cc(NC(=O)Cc2ccccc2)cc(OC)c1
inactive: growth inhibition [1] -1.66% | growth inhibition [2] -4.67% | viability increase [3] -2.51% | viability [4] 107% | viability [5] 96.7% | inhibition [6] 1.11% | RAM network inhibition [7] 0.25%

CCOc1ccc(C2c3c(oc4ccccc4c3=O)C(=O)N2c2ccc(C)cn2)cc1OC (configuration not stated)
inactive: growth inhibition [1] -7.41% | growth inhibition [2] 2.13% | viability increase [3] -4.09% | viability [4] 81.4% | viability [5] 83.7% | inhibition [6] 1.88% | RAM network inhibition [7] 4.03%

Clc1cc(NCc2cccs2)ccc1N1CCOCC1
inactive: growth inhibition [1] -13.5% | growth inhibition [2] -6.34% | viability increase [3] -3.46% | viability [4] 78.9% | viability [5] 92% | inhibition [6] 1.17% | RAM network inhibition [7] 4.21%

COc1cc2c(cc1OC)C(C(=O)Nc1ccc3c(c1)OCCO3)C(c1cccnc1)N(C)C2=O (configuration not stated)
inactive: growth inhibition [1] -4.64% | growth inhibition [2] -22.9% | viability increase [3] -6.9% | viability [4] 85.6% | viability [5] 87.9% | inhibition [6] 1.38% | RAM network inhibition [7] -0.57%

O=C(/C=C\Nc1ccccn1)c1ccc(Cl)cc1
inactive: growth inhibition [1] -7.61% | growth inhibition [2] -36.4% | viability increase [3] 0.28% | viability [4] 83.5% | viability [5] 81.7% | inhibition [6] 2.68% | RAM network inhibition [7] 8.82%

CC1CCN(S(=O)(=O)c2ccc3c(c2)oc(=O)n3CC(=O)NCc2ccc3c(c2)OCO3)CC1
inactive: growth inhibition [1] -1.64% | growth inhibition [2] -15.8% | viability increase [3] 4.02% | viability [4] 81.4% | viability [5] 76.7% | inhibition [6] 3.27% | RAM network inhibition [7] 2.06%

Cc1cc(C(=O)NCC2CCCO2)n(-c2ccccc2)n1 (configuration not stated)
inactive: growth inhibition [1] -0.68% | growth inhibition [2] -2.33% | viability increase [3] -1.22% | viability [4] 100% | viability [5] 103% | inhibition [6] 0.28% | RAM network inhibition [7] 2.07%

O=C(Nc1nc(-c2cc3ccccc3oc2=O)cs1)c1ccco1
inactive: growth inhibition [1] -17.5% | growth inhibition [2] -10.9% | viability increase [3] -1.98% | viability [4] 102% | viability [5] 100% | inhibition [6] 1.57% | RAM network inhibition [7] 3.32%

O=C(NCCCN1CCN(c2ccccc2F)CC1)C1CCC(=O)N1C1CCCC1 (configuration not stated)
inactive: growth inhibition [1] -13% | growth inhibition [2] -1.25% | viability increase [3] -2.46% | viability [4] 102% | viability [5] 93.6% | inhibition [6] 1.08% | RAM network inhibition [7] 5.85%

O=C(c1ccc(-c2ccccc2)cc1)N1CCCC1
inactive: growth inhibition [1] 0.63% | growth inhibition [2] -4.7% | viability increase [3] 0.06% | viability [4] 94.9% | viability [5] 98.8% | inhibition [6] 0.02% | RAM network inhibition [7] 10.3%

O=C(c1ccc(Cn2c(=O)[nH]c3ccccc3c2=O)cc1)N1CCN(c2ccccn2)CC1
inactive: growth inhibition [1] -11.8% | growth inhibition [2] -8.79% | viability increase [3] -2.12% | viability [4] 93.1% | viability [5] 78.6% | inhibition [6] 0.23% | RAM network inhibition [7] 8.38%

CC1CCCCC1NS(=O)(=O)c1ccc(S(=O)(=O)N2CCN(CCC#N)CC2)cc1 (configuration not stated)
inactive: growth inhibition [1] -0.665% | growth inhibition [2] -2.72% | viability increase [3] -2.84% | viability [4] 86.2% | viability [5] 87.8% | inhibition [6] 0.54% | RAM network inhibition [7] 3.44%

O=C(CSc1nnc(-c2ccccc2Cl)o1)N1CCCCC1
inactive: growth inhibition [1] -8.71% | growth inhibition [2] 7.85% | viability increase [3] 1.04% | viability [4] 95.1% | viability [5] 97.6% | inhibition [6] 0.32% | RAM network inhibition [7] 0.36%

COC(=O)C(C(=O)OC)C(C(C)C)C(C(=O)OC)C(=O)OC
inactive: growth inhibition [1] -8.23% | growth inhibition [2] -9.04% | viability increase [3] -1.49% | viability [4] 101% | viability [5] 98.2% | inhibition [6] 1.07% | RAM network inhibition [7] 3.68%

CCN1CCN(C(c2cccs2)C(C)NC(=O)C(C)C)CC1 (configuration not stated)
inactive: growth inhibition [1] -3.71% | growth inhibition [2] 2.65% | viability increase [3] -2.01% | viability [4] 98% | viability [5] 92.2% | inhibition [6] -0.3% | RAM network inhibition [7] 3.86%

CCc1ccc(NC(=O)c2cnc3n(c2=O)CCS3)cc1
inactive: growth inhibition [1] -1.06% | growth inhibition [2] 0.895% | viability increase [3] -2.9% | viability [4] 95.2% | viability [5] 85.9% | inhibition [6] 2.82% | RAM network inhibition [7] 0.15%

O=C(CCC1CCCC1)N1CCN(C(=O)c2ccco2)CC1
inactive: growth inhibition [1] -5.94% | growth inhibition [2] -2.57% | viability increase [3] -3.59% | viability [4] 86.3% | viability [5] 83.2% | inhibition [6] 1.39% | RAM network inhibition [7] 0.98%

O=c1cc(N2CCOCC2)[nH]c(=O)n1Cc1ccc(F)cc1
inactive: growth inhibition [1] 5.3% | growth inhibition [2] -2.77% | viability increase [3] 0.52% | viability [4] 95.3% | viability [5] 99.1% | inhibition [6] 1.04% | RAM network inhibition [7] -0.98%

Cc1nn(C)c(C)c1S(=O)(=O)N(CC(=O)Nc1nccs1)c1ccc(C(C)C)cc1
inactive: growth inhibition [1] -0.91% | growth inhibition [2] -7.29% | viability increase [3] -4.04% | viability [4] 99% | viability [5] 90.5% | inhibition [6] 2.3% | RAM network inhibition [7] 2.72%

Cc1nc2scc(-c3cccs3)c2c(=O)o1
inactive: growth inhibition [1] -24% | growth inhibition [2] 14.4% | viability increase [3] -1.96% | viability [4] 95.8% | viability [5] 98.7% | inhibition [6] 1.73% | RAM network inhibition [7] 3.15%

O=C1CC(Nc2ccc(N3CCOCC3)cc2)C(=O)N1c1ccccc1F (configuration not stated)
inactive: growth inhibition [1] 1.41% | growth inhibition [2] -5.97% | viability increase [3] -2.99% | viability [4] 110% | viability [5] 105% | inhibition [6] 1.53% | RAM network inhibition [7] 5.38%

CCCS(=O)(=O)c1nc(S(=O)(=O)c2ccc(C)cc2)c(N2CCCC2)s1
inactive: growth inhibition [1] -0.655% | growth inhibition [2] 9.56% | viability increase [3] -2.03% | viability [4] 103% | viability [5] 96.3% | inhibition [6] 4.48% | RAM network inhibition [7] 10.2%

O=C(CCSc1nc(-c2ccc3c(c2)OCO3)cc(C(F)(F)F)n1)NCc1ccco1
inactive: growth inhibition [1] -4.51% | growth inhibition [2] -2.02% | viability increase [3] -2.85% | viability [4] 74.8% | viability [5] 74.6% | inhibition [6] 2.63% | RAM network inhibition [7] 2.97%

CCn1ccnc1C(O)c1cccc(OC)c1OC (configuration not stated)
inactive: growth inhibition [1] -8.24% | growth inhibition [2] -3.01% | viability increase [3] -0.74% | viability [4] 108% | viability [5] 96.3% | inhibition [6] 2.75% | RAM network inhibition [7] 3.57%

O=c1cc(CO)oc(C(Nc2ccccn2)c2ccccc2F)c1O (configuration not stated)
inactive: growth inhibition [1] -10.6% | growth inhibition [2] -4.86% | viability increase [3] -5.64% | viability [4] 106% | viability [5] 93.3% | inhibition [6] 0.95% | RAM network inhibition [7] 2.91%

COC(=O)c1nc(NC(=O)C(C)(C)C)n[nH]1
inactive: growth inhibition [1] -9.88% | growth inhibition [2] -18.8% | viability increase [3] -3.77% | viability [4] 92.7% | viability [5] 89.8% | inhibition [6] 2.06% | RAM network inhibition [7] 0.47%

O=C(CN(Cc1ccc(F)cc1)S(=O)(=O)c1ccccc1)N1CCCCC1
inactive: growth inhibition [1] -9.46% | growth inhibition [2] -3.51% | viability increase [3] -2.51% | viability [4] 97.3% | viability [5] 89.8% | inhibition [6] 0.975% | RAM network inhibition [7] 4.25%

CCOCCCNC(=O)C(c1ccc(Cl)cc1)N1CCN(c2ccccc2)CC1 (configuration not stated)
inactive: growth inhibition [1] -7.14% | growth inhibition [2] 6.11% | viability increase [3] -2.39% | viability [4] 87% | viability [5] 85% | inhibition [6] 0.95% | RAM network inhibition [7] 3.13%

Cc1c(C(=O)NCc2ccccc2)oc2ccc(S(=O)(=O)N3CCCC3)cc12
inactive: growth inhibition [1] -11.4% | growth inhibition [2] 3.53% | viability increase [3] -2.64% | viability [4] 97% | viability [5] 93.1% | inhibition [6] 1.49% | RAM network inhibition [7] 2.93%

Cn1c(=O)[nH]c(=O)c2c1nc(N1CCN(c3ccccc3)CC1)n2CCSc1ncccn1
inactive: growth inhibition [1] -4.54% | growth inhibition [2] 7.86% | viability increase [3] -2.82% | viability [4] 93% | viability [5] 82.6% | inhibition [6] 0.42% | RAM network inhibition [7] 4.89%
